The source of these data is ChEMBL document CHEMBL3352483, “Synthesis, structure-activity relationships and biological evaluation of barbigerone analogues as anti-proliferative and anti-angiogenesis agents” (Bioorg Med Chem Lett, 2014).

Some results are limits rather than exact numbers.

Format in all cases: functional, cell-based
One assay relates to HepG2. Put plainly: Antiproliferative activity against human HepG2 cells after 24 hrs by MTT assay. The note with it: HepG2, 24 h. Summed up:
(§1)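 MTT proliferation assay on HUVECs and on HepG2, A375, U251, B16 and HCT116 cells. Results reported as IC50.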
(In general: Formazan colour is commonly taken as a measure of viable cells.)

For a further assay, the system named is A-375. Put plainly: Antiproliferative activity against human A375 cells after 24 hrs by MTT assay. The note with it: A-375, 24 h. Summed up:
as §1

The test system of the next assay is U-251. Description: Antiproliferative activity against human U251 cells after 24 hrs by MTT assay. The note with it: U-251, 24 h. Summed up: as §1
The next assay deals with B16. Description: Antiproliferative activity against mouse B16 cells after 24 hrs by MTT assay. The note with it: B16, 24 h. The method in brief:
as §1

A short description of assay [1]: Antiproliferative activity against human HCT116 cells after 24 hrs by MTT assay. The note with it: HCT-116, 24 h. The method in brief:
as §1

In a further assay the test system is HUVEC. Description: Antiproliferative activity against HUVEC after 24 hrs by MTT assay. The note with it: Homo sapiens. The method in brief: as §1

For orientation: IC50 means the concentration needed to halve the response being measured. `COc1cc(OC)c(-c2coc3cc(OCCN4CCOCC4)ccc3c2=O)cc1OC`: the IC50 (in the assay on HepG2; in the assay with A-375; in the assay with U-251; with B16; in assay [1]; in the assay with HUVEC) was above 10 µM throughout.

As for `COc1cc(OC)c(-c2coc3cc(OCc4ccc(C#N)cc4)ccc3c2=O)cc1OC`, the concentration for half-maximal inhibition (IC50) in the assay on HepG2 came out at 4.23 µM; in the assay on A-375, 1.55 µM; with U-251 it was 6.18 µM; in the assay with B16 it was 7 µM; in assay [1] it was 4.22 µM.

Take `COc1cc(OC)c(-c2coc3cc(OCc4ccc(Br)cc4)ccc3c2=O)cc1OC`: the IC50 is 1.05 µM in the assay on HepG2; 1 µM with A-375; 1.18 µM in the assay on B16; 1.98 µM in assay [1]; above 10 µM with HUVEC.

Consider `COc1cc(OC)c(-c2coc3cc(OC(=O)Cc4cccc(C(F)(F)F)c4)ccc3c2=O)cc1OC`, for which the IC50 (in the assay with HepG2; in the assay with A-375; with U-251; with B16; in assay [1]; in the assay with HUVEC) was above 10 µM in each case.

Take `COc1cc(OC)cc(-c2coc3c4c(ccc3c2=O)OC(C)(C)C=C4)c1`: the IC50 (with HepG2; in the assay on A-375; in the assay on U-251; with B16; in assay [1]; with HUVEC) was above 10 µM each time.

For the molecule `COc1ccc(-c2coc3c4c(ccc3c2=O)OC(C)(C)C=C4)c(OC)c1`, the IC50 (in the assay on HepG2; in the assay on A-375; in the assay on U-251; with B16; in assay [1]; in the assay on HUVEC) was above 10 µM in each case.

On to `CC1(C)C=Cc2c(ccc3c(=O)c(-c4cccc(C=O)c4)coc23)O1`, for which the half-inhibitory concentration (IC50) (in the assay on HepG2; in the assay on A-375; in the assay on U-251; in the assay on B16; in assay [1]; in the assay on HUVEC) was above 10 µM each time.

`COc1ccc(-c2coc3c4c(ccc3c2=O)OC(C)(C)C=C4)c(OC)c1OC`: the IC50 (in the assay with HepG2; in the assay on A-375; in the assay on U-251; in the assay on B16; in assay [1]; in the assay with HUVEC) was above 10 µM each time.

For `COc1cc(OC)c(-c2coc3cc(OCc4ccccc4Br)ccc3c2=O)cc1OC`, the IC50 is 2.18 µM with HepG2; 2.85 µM in the assay on A-375; above 10 µM with U-251; 8.9 µM in the assay with B16; 4.55 µM in assay [1]; above 10 µM in the assay on HUVEC.

On to `COc1cc(OC)c(-c2coc3cc(OCc4cccc(F)c4)ccc3c2=O)cc1OC`, for which the half-maximal inhibitory concentration (IC50) with HepG2 came out at 1.23 µM; in the assay with A-375, 1.3 µM; in the assay on U-251 it was 3.51 µM; in the assay with B16, 2.44 µM; in assay [1], 4.92 µM; in the assay on HUVEC, 5.3 µM.

Turning to `COc1ccc(-c2coc3c4c(ccc3c2=O)OC(C)(C)C=C4)cc1OC`, the half-inhibitory concentration (IC50) (in the assay with HepG2; in the assay with A-375; in the assay with U-251; with B16; in assay [1]; in the assay on HUVEC) was above 10 µM in each case.

For the molecule `CC1(C)C=Cc2c(ccc3c(=O)c(-c4ccc(C(F)(F)F)cc4Cl)coc23)O1`, the IC50 in the assay on HepG2 is above 10 µM; with A-375, 8.9 µM; in the assay with U-251, 2.5 µM; with B16, 3.55 µM; in assay [1], 3.8 µM; with HUVEC, above 10 µM.

As to `COc1cc(OC)c(-c2coc3cc(OCc4cccc(C(F)(F)F)c4)ccc3c2=O)cc1OC`, the IC50 with HepG2 was 0.61 µM; in the assay on A-375 it was 1.14 µM; in the assay on U-251, above 10 µM; in the assay with B16, above 10 µM; in assay [1] it was 3.4 µM; in the assay with HUVEC it was above 10 µM.

With `CC1(C)C=Cc2c(ccc3c(=O)c(-c4ccc(C#N)cc4)coc23)O1`, the IC50 (with HepG2; in the assay on A-375; in the assay with U-251; in the assay on B16; in assay [1]; in the assay on HUVEC) was above 10 µM in each case.

For the molecule `COc1cc(OC)c(-c2coc3cc(OCc4cccc(Cl)c4)ccc3c2=O)cc1OC`, the IC50 in the assay with HepG2 is 0.75 µM; in the assay on A-375, 0.98 µM; in the assay with U-251 it was above 10 µM; with B16 it was 2.28 µM; in assay [1] it was 1.33 µM; in the assay with HUVEC it was above 10 µM.

As for `CC(=O)c1ccc(-c2coc3c4c(ccc3c2=O)OC(C)(C)C=C4)cc1`, the 50% inhibitory concentration (IC50) (in the assay with HepG2; with A-375; in the assay on U-251; with B16; in assay [1]; in the assay with HUVEC) was above 10 µM each time.

Consider `COc1cc(OC)c(-c2coc3cc(OCc4ccccc4C)ccc3c2=O)cc1OC`, for which the IC50 came to 1.86 µM with HepG2; 1.36 µM in the assay with A-375; 2 µM in the assay with U-251; 2.15 µM in the assay with B16; 2.9 µM in assay [1]; 4.83 µM with HUVEC.

With `CC1(C)C=Cc2c(ccc3c(=O)c(-c4ccc5c(c4)OCO5)coc23)O1`, the IC50 (with HepG2; with A-375; with U-251; in the assay on B16; in assay [1]; in the assay with HUVEC) was above 10 µM each time.

As to `COc1ccc(OC)c(-c2coc3c4c(ccc3c2=O)OC(C)(C)C=C4)c1`, the IC50 (in the assay with HepG2; in the assay on A-375; in the assay on U-251; in the assay on B16; in assay [1]; in the assay on HUVEC) was above 10 µM in each case.

For the molecule `COc1ccc(-c2coc3c4c(ccc3c2=O)OC(C)(C)C=C4)cc1`, the half-inhibitory concentration (IC50) (with HepG2; in the assay on A-375; in the assay on U-251; with B16; in assay [1]; with HUVEC) was above 10 µM throughout.

On to `CC1(C)C=Cc2c(ccc3c(=O)c(-c4ccc5c(c4)OCCO5)coc23)O1`, for which the 50% inhibitory concentration (IC50) (with HepG2; with A-375; in the assay with U-251; in the assay on B16; in assay [1]; with HUVEC) was above 10 µM throughout.

As to `C#CCOc1ccc2c(=O)c(-c3cc(OC)c(OC)cc3OC)coc2c1`, the IC50 with HepG2 is 4.95 µM; in the assay on A-375, 3.68 µM; with U-251 it was 6.45 µM; with B16, 4.5 µM; in assay [1], 8.05 µM; with HUVEC, above 10 µM.

Turning to `COc1cc(OC)c(-c2coc3cc(OCc4ccc(C(F)(F)F)cc4)ccc3c2=O)cc1OC`, the IC50 was 0.89 µM with HepG2; 2.28 µM with A-375; 3.75 µM in the assay on U-251; 5.4 µM in the assay with B16; 2.44 µM in assay [1]; above 10 µM with HUVEC.

For `COc1cc(OC)c(-c2coc3cc(OCc4ccc(Cl)cc4)ccc3c2=O)cc1OC`, the half-maximal inhibitory concentration (IC50) in the assay with HepG2 was 0.94 µM; in the assay with A-375 it was 1.02 µM; with U-251 it was 0.47 µM; in the assay on B16 it was 2.4 µM; in assay [1], 4.45 µM; with HUVEC, 4.4 µM.

Turning to `COc1cc(OC)c(-c2coc3cc(OCc4ccccc4C#N)ccc3c2=O)cc1OC`, the IC50 in the assay on HepG2 was above 10 µM; in the assay with A-375 it was 0.99 µM; in the assay with U-251, 0.98 µM; in the assay with B16, 2.14 µM; in assay [1], above 10 µM; in the assay with HUVEC, above 10 µM.

Regarding `CC1(C)C=Cc2c(ccc3c(=O)c(-c4ccc(C=O)cc4)coc23)O1`, the half-maximal inhibitory concentration (IC50) (in the assay on HepG2; with A-375; in the assay on U-251; with B16; in assay [1]; in the assay with HUVEC) was above 10 µM throughout.

For the molecule `COc1cc(OC)c(-c2coc3cc(OCc4ccc(F)cc4)ccc3c2=O)cc1OC`, the 50% inhibitory concentration (IC50) in the assay on HepG2 was 1 µM; in the assay on A-375 it was 1.72 µM; with U-251, 3.2 µM; in the assay on B16 it was 1.12 µM; in assay [1], 0.95 µM; in the assay on HUVEC it was above 10 µM.

For `COc1cc(OC)c(-c2coc3cc(OCc4ccccc4C(F)(F)F)ccc3c2=O)cc1OC`, the IC50 in the assay with HepG2 was 6.55 µM; in the assay on A-375, above 10 µM; in the assay on U-251, above 10 µM; in the assay with B16 it was 8.55 µM; in assay [1] it was 4.76 µM; with HUVEC it was above 10 µM.

For `COc1cccc(-c2coc3c4c(ccc3c2=O)OC(C)(C)C=C4)c1F`, the IC50 (in the assay with HepG2; with A-375; in the assay on U-251; in the assay on B16; in assay [1]; in the assay with HUVEC) was above 10 µM in each case.

As for `CC1(C)C=Cc2c(ccc3c(=O)c(-c4ccc(O)cc4)coc23)O1`, the IC50 (in the assay on HepG2; with A-375; in the assay with U-251; in the assay on B16; in assay [1]; in the assay with HUVEC) was above 10 µM each time.

As for `COc1ccccc1-c1coc2c3c(ccc2c1=O)OC(C)(C)C=C3`, the IC50 (in the assay on HepG2; in the assay with A-375; in the assay with U-251; in the assay with B16; in assay [1]; in the assay with HUVEC) was above 10 µM each time.

In the case of `COc1ccc2c(=O)c(-c3cc(OC)c(OC)cc3OC)coc2c1`, the half-maximal inhibitory concentration (IC50) is 2.04 µM in the assay with HepG2; 2.64 µM in the assay on A-375; 9.4 µM with U-251; 5.2 µM with B16; 9.17 µM in assay [1]; above 10 µM with HUVEC.

With `CCOc1ccccc1-c1coc2c3c(ccc2c1=O)OC(C)(C)C=C3`, the concentration for half-maximal inhibition (IC50) (in the assay on HepG2; in the assay on A-375; with U-251; in the assay with B16; in assay [1]; with HUVEC) was above 10 µM each time.
